In article PMC4774891 (Pharmaceutical research, 2015):

Legend:
In vitro drug release = assay type: physicochemical; conditions: PBS 1% Volpo pH 6.8, 37°C
Procedure, shortened: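 Equal drug amounts (free drug, spray-dried formulation, or physical mixture) suspended in 500 ml PBS with 1% Volpo, pH 6.8. USP type II paddle, 50 rpm, 37±0.5°C, followed over 48 h.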

Chronic toxicity = assay type: in vivo; conditions: 4 weeks daily oral
A431 tumors = assay: IHC analysis of A431 tumors; assay type: in vivo, Nu/nu mice; conditions: untreated control 34.00±6.26
[1] = Oral pharmacokinetic study; assay type: in vivo, Sprague Dawley rats; conditions: rat
[2] = free drug; cited from earlier work
[3] = test system: A431 epidermoid carcinoma subcutaneous xenograft; assay: Anticancer study in A431 subcutaneous xenograft model; assay type: in vivo, Nu/nu mice; conditions: 50 mg/kg daily orally, 4 weeks; vehicle control 6663.01 ±1113.23
[4] = Caco-2 permeability study; conditions: human, Caco-2, pH 5.8
VEGF = VEGF estimation by ELISA in serum and tumor lysates; assay type: in vivo, Nu/nu mice
[5] = Sprague Dawley, plasma, po, 50 mg/kg

average permeability (paracellular control) (Caco-2 cell monolayers) | Compound | drug released after 48 h (In vitro drug release) | body weight change (Chronic toxicity) | cleaved caspase 3 positive apoptotic cells/field (A431 tumors) | CL ([1]; 50 mg/kg orally) | Vss ([1]; 50 mg/kg orally) | maximum plasma concentration (approximate molar) ([1]; 50 mg/kg orally) | AUC(0-inf) [1, 5] | Cmax [1, 5] | MRT [1, 5] | Tmax [1, 5] | half-life [1, 5] | aqueous solubility [2] | final tumor volume [3] | Papp A→B at 120 min, 100 μM [4] | VEGF level in serum (VEGF; serum, control 572.90±38.51) | VEGF level in tumor lysates (VEGF; tumor lysates, control 355.35± 49.93)
< 0.15 ×10⁻⁶ cm/s | lucifer yellow | – | – | – | – | – | – | – | – | – | – | – | – | – | – | – | –
– | COc1cc2ncnc(Nc3ccc(F)c(Cl)c3)c2cc1OCCCN1CCOCC1 [Gef free drug, Gefitinib] | 16% | no change in the body weights | 145.33±28.44 cells/field | 1.9 ± 0.0408 mL/day/kg | 0.00045 ± 0.00022 L/kg | approximately 0.55 μM | 1340 ± 244 ng·h/mL | 248 ± 89.5 ng/mL | 8.85 ± 1.83 h | 1.25 ± 0.25 h | 7.46 ± 1.75 h | less than 1 mg/ml | 3534.49±896.16 mm^3 | 0.34 ± 0.09 ×10⁻⁶ cm/s | 336.40 ± 55.84 pg/mL | 175.65±25.76 pg/mg protein
